Measured values taken from PMC10242637 (Saudi Pharmaceutical Journal : SPJ, 2023).

Key:
[1] = Cytotoxicity against mammalian cells; assay type: cell-based; details: mouse, NCTC clone 929 (L929) fibroblasts
In short: (§1)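 NCTC clone 929 fibroblasts were seeded at 6 × 10^4 cells/well and exposed to test compound (200 to 1.5 μM, 1:2 dilutions) for 48 h at 37 °C in 5% CO2, with 0.5% v/v DMSO final. Viability was read by MTT at 570 nm, and CC50 was taken from sigmoid dose–response curves. SI = CC50 divided by the amastigote IC50. Two independent runs, each in duplicate.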

[2] = system: T. cruzi trypomastigotes (Y strain); assay: Anti-trypomastigote assay; assay type: cell-based; details: Trypanosoma cruzi, 24 h, read-out: IC50 (µM ± SD) T.c.T
In short: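 Y-strain trypomastigotes at 1 × 10^6 cells/well in RPMI 1640 were exposed to test compound (150 to 1.1 μM, 1:2 dilutions) for 24 h at 37 °C in 5% CO2, with 0.5% v/v DMSO final. Resazurin (0.011% v/v) was then added for 24 h and absorbance read at 570 nm. IC50 came from non-linear regression against untreated parasites as 100% viability. Two independent runs, each in duplicate.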

[3] = system: fibroblasts NCTC cells (clone 929); assay: Cytotoxicity against mammalian cells; assay type: cell-based; details: for SI (Selective Index): ratio between CC50 (NCTC) and IC50 (amastigote - TCA); for CC50: read-out: CC50 NCTC, NCTC cells (clone L929), 48 h, MTT
In short: as §1

[4] = Calculation of physicochemical properties and descriptors; details: 2b over the neutral analogue 2c; from calculated LogS7.4

Row | increase in LogS7.4 value [4] | Compound | CC50 at 48 h [1] | IC50 [2] | SI (Selective Index) [3] | CC50 [3]
1 |  | O=C(c1ccc(Cl)cc1)N1CCN(Cc2ccccc2)CC1 [1 g, 1‐benzyl‐4‐(4‐chlorobenzoyl)piperazine] | > 200 µM | > 150 µM |  | 
2 |  | COc1cc(C(=O)N2CCN(Cc3ccccc3)CC2)ccc1O [1a, (4-Benzylpiperazin-1-yl)(4-hydroxy-3-methoxyphenyl)methanone] | > 200 µM | > 150 µM | >5.6 | 
3 |  | COc1ccc(C(=O)N2CCN(Cc3ccccc3)CC2)cc1 [1b, (4-Benzylpiperazin-1-yl)(4-methoxyphenyl)methanone] | > 200 µM | > 150 µM |  | 
4 |  | COc1ccc(C(=O)N2CCC(Cc3ccccc3)CC2)cc1 [1c, 4-Benzyl-1-(4-methoxybenzoyl)piperidine] | > 200 µM | 65.3 ± 2.3 µM |  | 
5 |  | COc1cc(/C=C/C(=O)N2CCN(Cc3ccccc3)CC2)ccc1O [2a, (2E)-1-(4-benzylpiperazin-1-yl)-3-(4-hydroxy-3-methoxyphenyl)prop-2-en-1-one] | > 200 µM | > 150 µM |  | 
6 | 1.3 log unit | COc1ccc(/C=C/C(=O)N2CCN(Cc3ccccc3)CC2)cc1 [2b, (2E)-1-(4-benzylpiperazin-1-yl)-3-(4-methoxyphenyl) prop-2-en-1-one] | > 200 µM | > 150 µM | >7 | 
7 |  | O=C(Cn1ccnc1[N+](=O)[O-])NCc1ccccc1 [BZN, Benznidazole, reference compound] | > 200 µM | 12.3 ± 3.3 µM | >40 | 
8 |  | (2E)-1-(1-benzylpiperidin-4-yl)-3-(4-methoxyphenyl)prop-2-en-1-one [2c] |  |  | >11.2 | > 200 µM
9 |  | (2E)-3-(3,4-dihydroxyphenyl)-1-(4-phenylpiperazin-1-yl)prop-2-en-1-one [2d] |  |  | 2.8 | 57.2 ± 2 µM
10 |  | (2E)-3-(4-hydroxy-3-methoxyphenyl)-1-(4-phenylpiperazin-1-yl)prop-2-en-1-one |  |  |  | > 200 µM
11 |  | (3,4-dihydroxyphenyl)-(4-phenylpiperazin-1-yl)methanone [1d] |  |  | >5.7 | > 200 µM
12 |  | (4-hydroxy-3-methoxyphenyl)(4-phenylpiperazin-1-yl)methanone [1e] |  |  |  | > 200 µM
13 |  | (4-methoxyphenyl)(4-phenylpiperazin-1-yl)methanone [1f] |  |  |  | > 200 µM
